Data on 22 compounds can be found in ChEMBL document CHEMBL1221374, “Synthesis, proapoptotic screening, and structure-activity relationships of novel aza-lupane triterpenoids” (Bioorg Med Chem Lett, 2010).

For one experiment, the system named is SK-MEL-2. As to the kind of experiment: Cytotoxicity against human SK-MEL-2 cells after 72 hrs by MTS assay. Type of experiment: functional, cell-based. The following applies: SK-MEL-2, 72 h. The gist of the method:
(§1)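 Cells (1 × 10^4/well) seeded the evening before. Compounds were taken from 10 mM DMSO stock into growth medium and tested at 2, 10, 25, 50 and 75 µM, four wells each, with DMSO-matched controls. Exposure was 72 h, then MTS reagent for 1.5-4 h at 37 °C, and formazan A490 was read against DMSO-treated cells. IC50 is the mean of four wells from one experiment, or of three experiments where stated.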
(In general: Formazan colour is commonly taken as a measure of viable cells.)

Another experiment relates to A-375. The experiment in a line: Cytotoxicity against human A375 cells after 72 hrs by MTS assay. Format: functional, cell-based. The following applies: A-375, 72 h. The gist of the method: as §1
For a further experiment, the system named is Daoy. As to the kind of experiment: Cytotoxicity against human DaOY cells after 72 hrs by MTS assay. Type of experiment: functional, cell-based. The essentials: as §1
A further experiment deals with HT-29. The experiment in a line: Cytotoxicity against human HT-29 cells after 72 hrs by MTS assay. Format: functional, cell-based. Conditions: HT-29, 72 h. The essentials:
as §1

In another experiment the test system is MCF7. As to the kind of experiment: Cytotoxicity against human MCF7 cells after 72 hrs by MTS assay. Format: functional, cell-based. The following applies: MCF7, 72 h. The essentials:
as §1

The test system of experiment [1] is OVCAR-3. As to the kind of experiment: Cytotoxicity against human OVCAR-3 cells after 120 hrs by MTS assay. Conditions: OVCAR-3, 120 h.
Experiment [2] can be described thus: Cytotoxicity against human LN229 cells after 72 hrs by MTS assay. Type of experiment: functional, cell-based. Conditions: LN-229, 72 h. The gist of the method:
as §1

For experiment [3], the system named is OVCAR-3. The experiment in a line: Cytotoxicity against human OVCAR-3 cells after 72 hrs by MTS assay. Format: functional, cell-based. The following applies: OVCAR-3, 72 h.

pIC50: −log10 of the molar value.

Consider `C=C(C)[C@@H]1CC[C@]2(CO)CC[C@]3(C)[C@H](CC[C@@H]4[C@@]5(C)CCC(NCCOC)C(C)(C)[C@@H]5CC[C@]43C)[C@@H]12` (stereo partly drawn), for which the negative-log IC50 (pIC50) (commonly −log10 of the IC50, conventionally taken in molar units) is 5.15 with SK-MEL-2; 5.15 in the experiment with A-375; 5.10 in the experiment with Daoy; 4.72 in the experiment with HT-29; 5.10 in the experiment on MCF7; 4.66 in the experiment with OVCAR-3 [1].

Take `C=C(CNCCO)[C@@H]1CC[C@]2(CO)CC[C@]3(C)[C@H](CC[C@@H]4[C@@]5(C)CCC(NCCOC)C(C)(C)[C@@H]5CC[C@]43C)[C@@H]12` (stereo partly drawn): the pIC50 was 5.10 with SK-MEL-2; 5.40 with A-375; 5.30 in the experiment with Daoy; 4.55 in experiment [2]; 5.70 in the experiment on HT-29; 4.96 in the experiment on MCF7.

For `C=C(C)[C@@H]1CC[C@]2(C(=O)O)CC[C@]3(C)[C@H](CC[C@@H]4[C@@]5(C)CCC(NCCc6ccc(O)cc6)C(C)(C)[C@@H]5CC[C@]43C)[C@@H]12` (stereo partly drawn), the pIC50 in the experiment on SK-MEL-2 was 5.22; in the experiment on A-375 it was 5.30; with Daoy, 5.22; in experiment [2], 5.30; in the experiment on OVCAR-3 [3], 5.22; with HT-29, 5.40. In addition, the negative logarithm of the IC50 (pIC50) in the experiment on MCF7 was 5.22.

Regarding `C=C(CNCCO)[C@@H]1CC[C@]2(CO)CC[C@]3(C)[C@H](CC[C@@H]4[C@@]5(C)CCC(NCc6ccc7c(c6)OCO7)C(C)(C)[C@@H]5CC[C@]43C)[C@@H]12` (stereo partly drawn), the negative-log IC50 (pIC50) was 5.40 in the experiment with SK-MEL-2; 5.30 with A-375; 4.89 in the experiment with Daoy; 4.49 in experiment [2]; 5.30 with HT-29; 4.89 in the experiment with MCF7. In the experiment with OVCAR-3 [1], this compound had a pIC50 of 4.19.

Turning to `C=C(CNCCc1ccc(O)cc1)[C@@H]1CC[C@]2(CO)CC[C@]3(C)[C@H](CC[C@@H]4[C@@]5(C)CC[C@H](O)C(C)(C)[C@@H]5CC[C@]43C)[C@@H]12`, the negative logarithm of the IC50 (pIC50) with SK-MEL-2 and in the experiment on Daoy was 4.80 throughout.

In the case of `C=C(C)[C@@H]1CC[C@]2(CO)CC[C@]3(C)[C@H](CC[C@@H]4[C@@]5(C)CCC(NCCc6ccc(O)c(O)c6)C(C)(C)[C@@H]5CC[C@]43C)[C@@H]12` (stereo partly drawn), the negative logarithm of the IC50 (pIC50) in the experiment with SK-MEL-2 was 4.77; in the experiment on A-375, 5.22; in the experiment on Daoy, 5.00; in experiment [2], 5.05; with HT-29, 5.22; with MCF7 it was 4.77. This compound also gave a pIC50 in the experiment with OVCAR-3 [1] of 5.40.

Consider `C=C(C)[C@@H]1CC[C@]2(C(=O)O)CC[C@]3(C)[C@H](CC[C@@H]4[C@@]5(C)CCC(NCCO)C(C)(C)[C@@H]5CC[C@]43C)[C@@H]12` (stereo partly drawn), for which the pIC50 in the experiment with SK-MEL-2 is 4.44; in the experiment on A-375, 4.85; with Daoy, greater than 5.70; in the experiment on OVCAR-3 [3], 4.55; with HT-29 it was 4.80; in the experiment on MCF7 it was 4.46.

Consider `C=C(CO)[C@@H]1CC[C@]2(CO)CC[C@]3(C)[C@H](CC[C@@H]4[C@@]5(C)CC[C@H](N)C(C)(C)[C@@H]5CC[C@]43C)[C@@H]12`, for which the pIC50 was 4.47 with SK-MEL-2; 5.22 in the experiment with A-375; 4.51 in the experiment on Daoy; 4.77 in experiment [2]; 4.77 in the experiment on HT-29; 4.82 in the experiment with MCF7. Also, in the experiment with OVCAR-3 [1], the negative logarithm of the IC50 (pIC50) was 4.85.

For the compound `C=C(C)[C@@H]1CC[C@]2(CO)CC[C@]3(C)[C@H](CC[C@@H]4[C@@]5(C)CCC(NCCO)C(C)(C)[C@@H]5CC[C@]43C)[C@@H]12` (stereo partly drawn), the pIC50 in the experiment with SK-MEL-2 is greater than 5.70; with A-375, 5.70; with Daoy it was 5.22; in experiment [2], 5.40; with OVCAR-3 [3], 5.30; in the experiment with HT-29 it was 5.70. The same compound gave a pIC50 in the experiment with MCF7 of 5.30.

For the compound `C=C(CO)[C@@H]1CC[C@]2(CO)CC[C@]3(C)[C@H](CC[C@@H]4[C@@]5(C)CC[C@H](NCCOC)C(C)(C)[C@@H]5CC[C@]43C)[C@@H]12`, the pIC50 was 4.42 in the experiment on SK-MEL-2; 4.74 with A-375; 4.47 in the experiment with Daoy; 4.42 in experiment [2]; 4.33 in the experiment with HT-29; 4.40 with MCF7. In the experiment on OVCAR-3 [1], this compound showed a pIC50 of 4.40.

Take `C=C(C)[C@@H]1CC[C@]2(C(=O)O)CC[C@]3(C)[C@H](CC[C@@H]4[C@@]5(C)CC[C@H](O)C(C)(C)[C@@H]5CC[C@]43C)[C@@H]12` [BETULINIC ACID]: the pIC50 in the experiment on SK-MEL-2 is 5.15; in the experiment with A-375, 4.66; in the experiment with Daoy, 4.96; in experiment [2] it was 4.54; in the experiment with HT-29, 4.51; in the experiment on MCF7, 4.52. Also, the negative-log IC50 (pIC50) in the experiment on OVCAR-3 [1] is 4.40.

Turning to `C=C(CO)[C@@H]1CC[C@]2(CO)CC[C@]3(C)[C@H](CC[C@@H]4[C@@]5(C)CC[C@H](NCCO)C(C)(C)[C@@H]5CC[C@]43C)[C@@H]12`, the negative logarithm of the IC50 (pIC50) is 4.47 with SK-MEL-2; 4.80 with A-375; 4.54 in the experiment on Daoy; 4.43 in experiment [2]; 4.41 in the experiment with OVCAR-3 [3]; 4.19 with HT-29. Moreover, the negative-log IC50 (pIC50) in the experiment with MCF7 was 4.39.

As for `C=C(C)[C@@H]1CC[C@]2(CO)CC[C@]3(C)[C@H](CC[C@@H]4[C@@]5(C)CCC(N)C(C)(C)[C@@H]5CC[C@]43C)[C@@H]12` (stereo partly drawn), the negative logarithm of the IC50 (pIC50) is 5.05 in the experiment on SK-MEL-2; 5.70 in the experiment on A-375; 4.72 in the experiment with Daoy; greater than 5.70 in experiment [2]; 5.30 with OVCAR-3 [3]; 5.70 with HT-29. The compound further gave a pIC50 with MCF7 of 5.30.

As for `C=C(C)[C@@H]1CC[C@]2(C(=O)O)CC[C@]3(C)[C@H](CC[C@@H]4[C@@]5(C)CCC(NCCc6ccc(O)c(O)c6)C(C)(C)[C@@H]5CC[C@]43C)[C@@H]12` (stereo partly drawn), the negative-log IC50 (pIC50) with SK-MEL-2 is 4.72; in the experiment with Daoy, 4.52; in experiment [2], 4.54; in the experiment with OVCAR-3 [3], 4.66; in the experiment with HT-29, 4.19; in the experiment on MCF7, 4.43.

Regarding `C=C(C)[C@@H]1CC[C@]2(CO)CC[C@]3(C)[C@H](CC[C@@H]4[C@@]5(C)CCC(NCCc6ccc(O)cc6)C(C)(C)[C@@H]5CC[C@]43C)[C@@H]12` (stereo partly drawn), the pIC50 is 5.70 in the experiment on SK-MEL-2; 5.40 in the experiment on A-375; greater than 5.70 in the experiment with Daoy; 5.10 in experiment [2]; 5.70 in the experiment on HT-29; 5.30 in the experiment with MCF7. Moreover, in the experiment on OVCAR-3 [1], the pIC50 is 5.30.

For the compound `C=C(CNCCO)[C@@H]1CC[C@]2(CO)CC[C@]3(C)[C@H](CC[C@@H]4[C@@]5(C)CC[C@H](O)C(C)(C)[C@@H]5CC[C@]43C)[C@@H]12`, the pIC50 in the experiment on SK-MEL-2 is 4.82; in the experiment with Daoy, 4.46.

`C=C(CNCCO)[C@@H]1CC[C@]2(CO)CC[C@]3(C)[C@H](CC[C@@H]4[C@@]5(C)CCC(NCCO)C(C)(C)[C@@H]5CC[C@]43C)[C@@H]12` (stereo partly drawn): the pIC50 in the experiment on SK-MEL-2 was 5.15; with A-375 it was 5.22; in the experiment on Daoy it was 4.89; in experiment [2] it was 4.80; in the experiment with HT-29, 5.70; in the experiment with MCF7, 5.22.

Consider `C=C(C)[C@@H]1CC[C@]2(C(=O)O)CC[C@]3(C)[C@H](CC[C@@H]4[C@@]5(C)CCC(N)C(C)(C)[C@@H]5CC[C@]43C)[C@@H]12` (stereo partly drawn), for which the results for the pIC50 with SK-MEL-2, in the experiment on Daoy and in the experiment on OVCAR-3 [1] were 5.10, 5.15 and 4.85, respectively.

For the compound `C=C(CNCCO)[C@@H]1CC[C@]2(CO)CC[C@]3(C)[C@H](CC[C@@H]4[C@@]5(C)CCC(NCCc6ccc(O)c(O)c6)C(C)(C)[C@@H]5CC[C@]43C)[C@@H]12` (stereo partly drawn), the negative logarithm of the IC50 (pIC50) in the experiment with SK-MEL-2 is 5.30; with A-375, 5.15; in the experiment on Daoy it was 5.30; in experiment [2], 4.49; in the experiment on HT-29 it was 5.40; with MCF7, 5.40.

In the case of `C=C(CNCCc1ccc(O)cc1)[C@@H]1CC[C@]2(CO)CC[C@]3(C)[C@H](CC[C@@H]4[C@@]5(C)CCC(=O)C(C)(C)[C@@H]5CC[C@]43C)[C@@H]12`, the negative logarithm of the IC50 (pIC50) with SK-MEL-2 is 4.80; in the experiment on A-375 it was 5.22; with Daoy it was 4.77; in experiment [2], 5.10; in the experiment with HT-29, 5.40; with MCF7 it was 5.22.

Regarding `C=C(CO)[C@@H]1CC[C@]2(CO)CC[C@]3(C)[C@H](CC[C@@H]4[C@@]5(C)CC[C@H](NCc6ccc7c(c6)OCO7)C(C)(C)[C@@H]5CC[C@]43C)[C@@H]12`, the pIC50 in the experiment on SK-MEL-2 is 4.77; in the experiment with A-375 it was less than 4.12; with Daoy, 4.80; in experiment [2], 4.14; in the experiment with HT-29 it was less than 4.12; in the experiment on MCF7, 4.12. The same compound showed a pIC50 in the experiment with OVCAR-3 [1] of 4.70.

Turning to `C=C(CO)[C@@H]1CC[C@]2(CO)CC[C@]3(C)[C@H](CC[C@@H]4[C@@]5(C)CC[C@H](NCCc6ccc(O)cc6)C(C)(C)[C@@H]5CC[C@]43C)[C@@H]12`, the pIC50 is 4.42 in the experiment with SK-MEL-2; 5.22 in the experiment on A-375; 4.49 in the experiment on Daoy; 4.77 in experiment [2]; 4.68 with HT-29; 4.77 in the experiment on MCF7. The compound also had a negative logarithm of the IC50 (pIC50) in the experiment on OVCAR-3 [1] of 4.64.
